# Source: ChEMBL document CHEMBL4229424, “Design, synthesis and anticancer evaluation of acridine hydroxamic acid derivatives as dual Topo and HDAC inhibitors” (Bioorg Med Chem, 2018)
# The source made the active and inactive calls. No cut-off for these calls is given here.
# Test system: U-937
# Test: Induction of apoptosis in human U937 cells assessed as increase in cleaved caspase 7 levels up to 2.5 uM after 36 hrs by Western blot analysis
# Assay type: functional, cell-based
# Settings: not given
# Summary of the method: (§1)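 U937 cells exposed to 0, 0.1, 0.5, 1 and 2.5 μM for 36 h. Cells lysed at 0 °C for 0.5 h, protein measured by BCA, and lysates run on 12% SDS-PAGE and transferred to PVDF. Blocking in 5% milk, primary antibodies (1:1000) at 4 °C overnight, HRP secondary for 2 h, ECL detection.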
row,Compound,Activity
1,O=C(CCCCCCn1cc(-c2ccc(Nc3c4ccccc4nc4ccccc34)cc2)nn1)NO,Active

# Molecular target: Histone deacetylase 1 (Homo sapiens, UniProt Q13547)
# Sequence (Q13547 whole entry): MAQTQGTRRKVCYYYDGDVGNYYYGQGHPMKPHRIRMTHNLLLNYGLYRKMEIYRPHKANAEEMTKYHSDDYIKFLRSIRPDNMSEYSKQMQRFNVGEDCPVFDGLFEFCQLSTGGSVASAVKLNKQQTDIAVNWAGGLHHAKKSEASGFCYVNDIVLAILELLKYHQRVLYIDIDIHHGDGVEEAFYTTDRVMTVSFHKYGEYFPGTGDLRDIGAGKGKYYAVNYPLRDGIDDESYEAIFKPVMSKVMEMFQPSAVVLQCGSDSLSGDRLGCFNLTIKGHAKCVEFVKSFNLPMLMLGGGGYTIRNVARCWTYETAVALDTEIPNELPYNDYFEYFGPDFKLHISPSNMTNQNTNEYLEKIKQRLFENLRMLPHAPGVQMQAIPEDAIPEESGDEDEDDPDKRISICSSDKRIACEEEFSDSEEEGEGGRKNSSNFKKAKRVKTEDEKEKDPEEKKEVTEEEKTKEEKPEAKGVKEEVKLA
# Test: Inhibition of HDAC1 (unknown origin) using Ac-peptide as substrate pretreated for 15 mins followed by substrate addition and measured after 1 hr by fluorescence assay
# Settings: not given
row,Compound,IC50 [µM]
1,COc1ccc2nc3cc(Cl)ccc3c(Nc3ccc(-c4cn(CCCCCC(=O)NO)nn4)cc3)c2c1,0.306
2,COc1ccc2nc3cc(Cl)ccc3c(Nc3cccc(-c4cn(CCCCCC(=O)NO)nn4)c3)c2c1,0.224
3,O=C(CCc1ccc(Nc2c3ccccc3nc3ccccc23)cc1)NO,0.134
4,O=C(CCCCCCn1cc(-c2ccc(Nc3c4ccccc4nc4ccccc34)cc2)nn1)NO,0.0039
5,O=C(CCCCCCn1cc(-c2cccc(Nc3c4ccccc4nc4ccccc34)c2)nn1)NO,0.0051
6,O=C(CCCCCn1cc(-c2ccc(Nc3c4ccccc4nc4ccccc34)cc2)nn1)NO,0.0082
7,COc1ccc2nc3cc(Cl)ccc3c(Nc3ccc(CCC(=O)NO)cc3)c2c1,0.0662
8,O=C(CCCCCn1cc(-c2cccc(Nc3c4ccccc4nc4ccccc34)c2)nn1)NO,0.0141

# Test system: Calf thymus DNA
# Test: Binding affinity to calf thymus DNA by UV-Vis absorption spectral analysis
# Assay type: nucleic-acid assay
# Settings: Bos taurus
# Summary of the method: (§2)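 Compound held at 10 μM and titrated with increasing calf thymus DNA in Tris-HCl buffer (pH 7.4). UV–visible absorption spectra recorded, and absorbance changes plotted against DNA concentration.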
row,Compound,Kb [×10⁵ /M]
1,O=C(CCCCCCn1cc(-c2ccc(Nc3c4ccccc4nc4ccccc34)cc2)nn1)NO,1.67
2,COc1cc(NS(C)(=O)=O)ccc1Nc1c2ccccc2nc2ccccc12 [AMSACRINE],1.36

# Molecular target: T1, Protein deacetylase HDAC6 (Homo sapiens, UniProt Q9UBN7)
# T1 sequence (Q9UBN7 whole entry): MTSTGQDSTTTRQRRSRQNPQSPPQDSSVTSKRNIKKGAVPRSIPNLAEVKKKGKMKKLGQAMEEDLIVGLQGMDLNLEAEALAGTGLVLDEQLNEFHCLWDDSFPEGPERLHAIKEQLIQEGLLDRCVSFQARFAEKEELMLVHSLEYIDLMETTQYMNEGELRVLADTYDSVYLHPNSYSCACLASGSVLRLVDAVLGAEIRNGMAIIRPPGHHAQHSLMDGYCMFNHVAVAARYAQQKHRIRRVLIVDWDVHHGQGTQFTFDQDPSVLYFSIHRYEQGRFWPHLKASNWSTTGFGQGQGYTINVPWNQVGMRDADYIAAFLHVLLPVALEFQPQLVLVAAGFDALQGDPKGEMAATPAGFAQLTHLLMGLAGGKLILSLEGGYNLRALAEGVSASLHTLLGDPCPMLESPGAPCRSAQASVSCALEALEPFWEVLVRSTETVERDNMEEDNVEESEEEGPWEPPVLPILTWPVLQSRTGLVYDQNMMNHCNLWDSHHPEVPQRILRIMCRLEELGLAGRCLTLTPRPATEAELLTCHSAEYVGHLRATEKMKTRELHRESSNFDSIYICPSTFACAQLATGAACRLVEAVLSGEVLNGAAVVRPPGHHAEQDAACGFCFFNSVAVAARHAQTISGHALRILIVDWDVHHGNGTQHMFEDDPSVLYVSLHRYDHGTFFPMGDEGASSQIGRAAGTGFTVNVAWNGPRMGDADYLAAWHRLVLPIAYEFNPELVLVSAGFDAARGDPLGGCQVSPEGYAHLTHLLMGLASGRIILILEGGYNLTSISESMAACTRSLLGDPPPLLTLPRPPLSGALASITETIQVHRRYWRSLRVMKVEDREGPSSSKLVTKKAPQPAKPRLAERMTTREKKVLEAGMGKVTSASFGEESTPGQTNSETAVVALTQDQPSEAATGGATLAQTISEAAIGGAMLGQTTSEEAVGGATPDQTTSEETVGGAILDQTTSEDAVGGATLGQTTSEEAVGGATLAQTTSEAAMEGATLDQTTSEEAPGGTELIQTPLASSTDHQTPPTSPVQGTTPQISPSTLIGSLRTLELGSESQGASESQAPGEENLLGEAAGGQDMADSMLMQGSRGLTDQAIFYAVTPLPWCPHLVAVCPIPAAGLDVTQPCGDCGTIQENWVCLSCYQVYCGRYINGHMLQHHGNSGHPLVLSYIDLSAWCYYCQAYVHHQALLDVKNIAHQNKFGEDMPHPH
# Test: Inhibition of HDAC6 (unknown origin) using Ac-peptide as substrate pretreated for 15 mins followed by substrate addition and measured after 1 hr by fluorescence assay
# Settings: not given
row,Compound,IC50 [µM]
1,COc1ccc2nc3cc(Cl)ccc3c(Nc3ccc(-c4cn(CCCCCC(=O)NO)nn4)cc3)c2c1,0.029
2,COc1ccc2nc3cc(Cl)ccc3c(Nc3cccc(-c4cn(CCCCCC(=O)NO)nn4)c3)c2c1,0.0133
3,O=C(CCc1ccc(Nc2c3ccccc3nc3ccccc23)cc1)NO,0.0993
4,O=C(CCCCCCn1cc(-c2ccc(Nc3c4ccccc4nc4ccccc34)cc2)nn1)NO,0.0029
5,O=C(CCCCCCn1cc(-c2cccc(Nc3c4ccccc4nc4ccccc34)c2)nn1)NO,0.005
6,O=C(CCCCCn1cc(-c2ccc(Nc3c4ccccc4nc4ccccc34)cc2)nn1)NO,0.0026
7,COc1ccc2nc3cc(Cl)ccc3c(Nc3ccc(CCC(=O)NO)cc3)c2c1,0.0808
8,O=C(CCCCCn1cc(-c2cccc(Nc3c4ccccc4nc4ccccc34)c2)nn1)NO,0.0034

# Test system: Calf thymus DNA
# Test: Binding affinity to calf thymus DNA assessed as maximum absorption peak at 10 uM by UV-Vis absorption spectral analysis
# Assay type: nucleic-acid assay
# Settings: Bos taurus
# Summary of the method: as §2
row,Compound,Activity [nm]
1,O=C(CCCCCCn1cc(-c2ccc(Nc3c4ccccc4nc4ccccc34)cc2)nn1)NO,430

# Test system: U-937
# Test: Induction of apoptosis in human U937 cells assessed as increase in cleaved caspase 8 levels up to 2.5 uM after 36 hrs by Western blot analysis
# Assay type: functional, cell-based
# Settings: not given
# Summary of the method: as §1
row,Compound,Activity
1,O=C(CCCCCCn1cc(-c2ccc(Nc3c4ccccc4nc4ccccc34)cc2)nn1)NO,Active

# Test system: Calf thymus DNA
# Test: Binding affinity to calf thymus DNA by fluorescence emission spectral analysis
# Assay type: nucleic-acid assay
# Settings: Bos taurus
row,Compound,Kq [×10⁵ /M]
1,O=C(CCCCCCn1cc(-c2ccc(Nc3c4ccccc4nc4ccccc34)cc2)nn1)NO,1.56

# Molecular target: DNA topoisomerase 2-alpha (Homo sapiens) (UniProt P11388)
# Sequence (P11388 whole entry): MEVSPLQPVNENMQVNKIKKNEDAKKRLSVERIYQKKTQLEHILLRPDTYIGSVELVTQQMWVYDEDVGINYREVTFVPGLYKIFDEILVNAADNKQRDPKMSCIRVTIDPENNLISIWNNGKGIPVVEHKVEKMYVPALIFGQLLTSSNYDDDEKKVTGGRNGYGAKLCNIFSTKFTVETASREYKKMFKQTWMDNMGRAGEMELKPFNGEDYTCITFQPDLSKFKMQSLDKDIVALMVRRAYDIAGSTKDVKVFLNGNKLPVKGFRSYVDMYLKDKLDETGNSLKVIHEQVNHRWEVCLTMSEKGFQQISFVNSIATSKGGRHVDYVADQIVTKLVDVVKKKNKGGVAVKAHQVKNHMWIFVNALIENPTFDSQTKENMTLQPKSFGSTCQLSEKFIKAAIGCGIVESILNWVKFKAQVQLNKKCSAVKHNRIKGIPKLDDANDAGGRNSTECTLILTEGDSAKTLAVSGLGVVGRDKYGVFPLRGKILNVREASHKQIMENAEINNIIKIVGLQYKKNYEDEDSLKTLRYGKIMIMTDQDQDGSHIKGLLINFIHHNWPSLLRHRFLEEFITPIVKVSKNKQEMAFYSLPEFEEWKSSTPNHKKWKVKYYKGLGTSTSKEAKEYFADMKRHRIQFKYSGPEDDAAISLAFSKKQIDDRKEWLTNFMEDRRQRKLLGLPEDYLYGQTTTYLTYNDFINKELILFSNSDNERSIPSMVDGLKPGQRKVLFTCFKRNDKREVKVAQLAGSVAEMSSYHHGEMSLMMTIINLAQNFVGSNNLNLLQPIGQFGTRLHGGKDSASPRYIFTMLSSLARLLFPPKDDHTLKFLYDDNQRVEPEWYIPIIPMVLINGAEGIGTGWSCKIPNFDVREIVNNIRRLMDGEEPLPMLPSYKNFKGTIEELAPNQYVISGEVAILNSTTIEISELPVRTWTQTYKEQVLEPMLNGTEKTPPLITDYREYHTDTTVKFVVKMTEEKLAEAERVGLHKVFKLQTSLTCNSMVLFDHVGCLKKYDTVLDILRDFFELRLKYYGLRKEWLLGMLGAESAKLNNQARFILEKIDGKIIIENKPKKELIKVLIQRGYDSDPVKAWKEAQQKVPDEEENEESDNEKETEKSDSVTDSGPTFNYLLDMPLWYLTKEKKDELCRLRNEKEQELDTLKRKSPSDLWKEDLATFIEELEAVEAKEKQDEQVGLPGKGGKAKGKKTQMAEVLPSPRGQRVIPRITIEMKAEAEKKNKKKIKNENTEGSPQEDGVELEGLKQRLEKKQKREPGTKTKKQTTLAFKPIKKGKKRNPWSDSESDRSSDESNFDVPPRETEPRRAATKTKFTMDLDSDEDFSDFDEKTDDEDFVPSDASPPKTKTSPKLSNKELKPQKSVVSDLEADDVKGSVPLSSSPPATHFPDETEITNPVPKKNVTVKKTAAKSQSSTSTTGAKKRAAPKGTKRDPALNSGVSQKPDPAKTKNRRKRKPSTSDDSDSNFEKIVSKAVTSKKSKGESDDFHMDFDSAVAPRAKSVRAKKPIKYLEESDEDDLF
# Test: Inhibition of human topoisomerase 2alpha expressed in Escherichia coli assessed as reduction in supercoiled pBR322 plasmid DNA relaxation at 50 to 100 uM after 10 to 15 mins by ethidium bromide staining based agarose gel electrophoresis
# Settings: not given
# Summary of the method: (§3)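 Relaxation assay with 500 ng supercoiled pBR322 DNA and 1 unit of human Topo I or Topo II in reaction buffer (20 µL), run at 37 °C for 10-15 min. Reaction stopped with loading buffer, then 1% agarose gel in TAE at 80 V for 0.5 h. Gel stained with ethidium bromide and bands viewed under UV. Camptothecin (Topo I) and m-AMSA (Topo II) served as references.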
row,Compound,inhibition
1,COc1ccc2nc3cc(Cl)ccc3c(Nc3ccc(-c4cn(CCCCCC(=O)NO)nn4)cc3)c2c1,Active
2,COc1ccc2nc3cc(Cl)ccc3c(Nc3cccc(-c4cn(CCCCCC(=O)NO)nn4)c3)c2c1,Active
3,O=C(CCc1ccc(Nc2c3ccccc3nc3ccccc23)cc1)NO,Active
4,O=C(CCCCCCn1cc(-c2ccc(Nc3c4ccccc4nc4ccccc34)cc2)nn1)NO,Active
5,O=C(CCCCCCn1cc(-c2cccc(Nc3c4ccccc4nc4ccccc34)c2)nn1)NO,Active
6,O=C(CCCCCn1cc(-c2ccc(Nc3c4ccccc4nc4ccccc34)cc2)nn1)NO,Active
7,COc1cc(NS(C)(=O)=O)ccc1Nc1c2ccccc2nc2ccccc12 [AMSACRINE],Active
8,COc1ccc2nc3cc(Cl)ccc3c(Nc3ccc(CCC(=O)NO)cc3)c2c1,Active
9,O=C(CCCCCn1cc(-c2cccc(Nc3c4ccccc4nc4ccccc34)c2)nn1)NO,Active

# Test system: U-937
# Test: Antiproliferative activity against human U937 cells after 48 hrs by MTT assay
# Assay type: functional, cell-based
# Settings: U-937, 48 h
row,Compound,IC50 [µM]
1,COc1ccc2nc3cc(Cl)ccc3c(Nc3ccc(-c4cn(CCCCCC(=O)NO)nn4)cc3)c2c1,3.55
2,COc1ccc2nc3cc(Cl)ccc3c(Nc3cccc(-c4cn(CCCCCC(=O)NO)nn4)c3)c2c1,2.94
3,O=C(CCc1ccc(Nc2c3ccccc3nc3ccccc23)cc1)NO,0.75
4,O=C(CCCCCCn1cc(-c2ccc(Nc3c4ccccc4nc4ccccc34)cc2)nn1)NO,0.9
5,COC(=O)CCc1ccc(Nc2c3ccccc3nc3ccccc23)cc1,3.87
6,O=C(CCCCCCn1cc(-c2ccc(Nc3c4ccccc4nc4ccccc34)cc2)nn1)NOC1CCCCO1 (configuration not stated),21.4
7,O=C(CCCCCCn1cc(-c2cccc(Nc3c4ccccc4nc4ccccc34)c2)nn1)NO,1.24
8,O=C(CCCCCn1cc(-c2ccc(Nc3c4ccccc4nc4ccccc34)cc2)nn1)NO,1.34
9,COc1ccc2nc3cc(Cl)ccc3c(Nc3ccc(CCC(=O)NO)cc3)c2c1,1.12
10,O=C(CCCCCn1cc(-c2cccc(Nc3c4ccccc4nc4ccccc34)c2)nn1)NO,2.67

# Test system: Calf thymus DNA
# Test: Binding affinity to calf thymus DNA assessed as assessed as bathochromic shift at 10 uM by UV-Vis absorption spectral analysis
# Assay type: nucleic-acid assay
# Settings: Bos taurus
# Summary of the method: as §2
row,Compound,Activity
1,O=C(CCCCCCn1cc(-c2ccc(Nc3c4ccccc4nc4ccccc34)cc2)nn1)NO,Active

# Test system: U-937
# Test: Induction of apoptosis in human U937 cells assessed as increase in cleaved caspase 3 levels up to 2.5 uM after 36 hrs by Western blot analysis
# Assay type: functional, cell-based
# Settings: not given
# Summary of the method: as §1
row,Compound,Activity
1,O=C(CCCCCCn1cc(-c2ccc(Nc3c4ccccc4nc4ccccc34)cc2)nn1)NO,Active

# Test system: U-937
# Test: Induction of apoptosis in human U937 cells assessed as increase in cleaved caspase 9 levels up to 2.5 uM after 36 hrs by Western blot analysis
# Assay type: functional, cell-based
# Settings: not given
# Summary of the method: as §1
row,Compound,Activity
1,O=C(CCCCCCn1cc(-c2ccc(Nc3c4ccccc4nc4ccccc34)cc2)nn1)NO,Active

# Molecular target: T2, DNA topoisomerase 1 (Homo sapiens) (UniProt P11387)
# T2 sequence (whole entry): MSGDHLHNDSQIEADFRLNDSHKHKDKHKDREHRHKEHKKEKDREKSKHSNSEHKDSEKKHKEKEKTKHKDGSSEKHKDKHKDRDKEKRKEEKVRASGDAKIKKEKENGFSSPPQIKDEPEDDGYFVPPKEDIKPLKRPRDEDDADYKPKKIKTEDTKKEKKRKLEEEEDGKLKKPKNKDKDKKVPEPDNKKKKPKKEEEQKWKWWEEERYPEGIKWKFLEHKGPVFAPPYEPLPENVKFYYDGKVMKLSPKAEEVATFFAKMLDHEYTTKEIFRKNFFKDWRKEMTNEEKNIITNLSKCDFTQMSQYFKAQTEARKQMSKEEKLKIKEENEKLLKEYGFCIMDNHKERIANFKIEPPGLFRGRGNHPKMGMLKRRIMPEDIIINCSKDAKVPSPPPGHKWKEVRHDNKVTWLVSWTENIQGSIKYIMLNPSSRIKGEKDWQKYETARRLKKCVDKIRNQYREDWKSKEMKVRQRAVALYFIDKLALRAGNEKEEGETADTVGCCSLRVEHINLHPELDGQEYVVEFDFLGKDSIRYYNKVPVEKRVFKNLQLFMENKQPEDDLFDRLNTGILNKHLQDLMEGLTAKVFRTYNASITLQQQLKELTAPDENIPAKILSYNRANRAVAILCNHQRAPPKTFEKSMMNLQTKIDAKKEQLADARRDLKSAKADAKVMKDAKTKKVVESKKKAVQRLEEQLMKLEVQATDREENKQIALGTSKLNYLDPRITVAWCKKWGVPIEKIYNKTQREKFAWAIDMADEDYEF
# Test: Inhibition of human topoisomerase 1 assessed as reduction in supercoiled pBR322 plasmid DNA relaxation at 100 uM after 10 to 15 mins by ethidium bromide staining based agarose gel electrophoresis
# Settings: not given
# Summary of the method: as §3
row,Compound,inhibition
1,O=C(CCc1ccc(Nc2c3ccccc3nc3ccccc23)cc1)NO,Active

# Test system: HCT-116
# Test: Antiproliferative activity against human HCT116 cells after 48 hrs by MTT assay
# Assay type: functional, cell-based
# Settings: HCT-116, 48 h
row,Compound,IC50 [µM]
1,O=C(CCc1ccc(Nc2c3ccccc3nc3ccccc23)cc1)NO,1.88
2,O=C(CCCCCCn1cc(-c2ccc(Nc3c4ccccc4nc4ccccc34)cc2)nn1)NO,2.11
3,COc1cc(NS(C)(=O)=O)ccc1Nc1c2ccccc2nc2ccccc12 [AMSACRINE],< 1

# Test system: MDA-MB-231
# Test: Antiproliferative activity against human MDA-MB-231 cells after 48 hrs by MTT assay
# Assay type: functional, cell-based
# Settings: MDA-MB-231, 48 h
# Summary of the method: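 Cells seeded at 5-10 × 10^3 per well and left 12 h at 37 °C, then given a range of concentrations (DMSO as blank) for 48 h. MTT (5 mg/mL) added for 4 h, formazan dissolved in DMSO, absorbance read at 490 nm. IC50 taken from dose-response curves of at least three independent experiments, mean ± SD.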
row,Compound,IC50 [µM]
1,O=C(CCc1ccc(Nc2c3ccccc3nc3ccccc23)cc1)NO,29.1
2,O=C(CCCCCCC(=O)Nc1ccccc1)NO [VORINOSTAT],4.93
3,O=C(CCCCCCn1cc(-c2ccc(Nc3c4ccccc4nc4ccccc34)cc2)nn1)NO,7.09
4,COc1cc(NS(C)(=O)=O)ccc1Nc1c2ccccc2nc2ccccc12 [AMSACRINE],10.1
